Sampled rows, rich in hits. Any-hit rate of the full collection: about 3.7%.
KCC2 mod: KCC2 (human) Cl- transport modulation; KCC2 cells, thallium flux FluoZin-2 fluorescence; B-score of Tl+ flux slope (higher = more flux/activation; lower = inhibition) at 10 µM; Q9H2X9; hit rate 2.2% among 190,000;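 active = thallium flux slope and its plate-corrected score both differing from the plate sample mean at a set confidence after two filtering rounds, in either direction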;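 note: slope of fluorescence scaled to starting intensity during 10 to 20 s after thallium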
bCat nuc transl: modulators of beta-catenin nuclear translocation; HeLa beta-catenin nuclear translocation, immunofluorescence imaging; nuclear translocation activity, % at 5 µM; hit rate 0.3% among 190,000;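 active = nuclear translocation activity above 50% at 5 µM, with a well cell count of 50 or more; inconclusive = wells under 50 cells across six images, flagged as toxic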;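 note: per-cell ratio of nuclear to cytoplasmic median beta-catenin stain intensity; plate controls were DMSO negative control for no effect and GSK-3 inhibitor IX positive control for full effect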
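System: HeLa cells, endogenous beta-catenin; compound dosing: 5 µM primary single dose, 0.1% DMSO, 0.02–20 µM confirmation series; incubation: 24 h compound exposure at 37°C, 5% CO2; signal: beta-catenin immunofluorescence imaging with DAPI; evaluation: % activation, nuclear-to-cytoplasmic median beta-catenin signal ratio per cell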
MT stabilizer: microtubule stabilizers in HeLa cells | HeLa tubulin immunostaining HCS, 24 h; share of cells brighter than vehicle mean+2SD | % tubulin-high responders, % at 10 µM | hit rate 0.83% among 200,000 | AID 2205;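 active = plate Z-score above 3 for both tubulin-high and condensed-nucleus cell shares, with cell loss under 80%, at 10 µM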;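 note: anti alpha tubulin signal scored within the nucleus-defined area of each cell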
ROMK primary: human ROMK K+ channel modulation, primary screen | Tet-inducible ROMK, thallium flux fluorescence; actives lie on both sides | B-score at 10 µM | hit rate 2% among 130,000 | AID 1918;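 active = signal ratio slope over the read window, or its plate-corrected B-score, at least 3 SD from the plate mean, either direction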;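 note: B-score of the F/F0 ratio slope over 7 to 12 s after thallium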
DTT redox prof: compounds producing H2O2 with reducing agent – biochemical, NIH compound library profiling, artefact control for MLSCN library redox annotation, primary screen; DTT-dependent redox cycling H2O2, phenol red/HRP absorbance; 100% = 100 µM peroxide control, 0% = buffer; activation, % at 10 µM; hit rate 0.03% among 200,000;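 active = activation of at least 50% relative to the plate's high and low controls in the primary single-dose screen; inactive = activation below 50%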;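 note: compound incubated with DTT at 0.8 mM final as the reducing agent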
KCC2 sec1: confirmation of human KCC2 transport modulators | shares compounds with KCC2 mod | HEK293-KCC2, thallium flux, FluoZin2 fluorescence; active compounds read high | normalised thallium flux (F/F0 slope) at 10 µM | hit rate 15% among 3,700 | AID 1713;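 active = thallium flux slope above the same plate's solvent-only control mean plus 3 SD; inconclusive = the two replicate wells disagree; inactive = no significant difference from solvent-only control wells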
KCC2 bumet counter: thallium flux persisting under bumetanide in KCC2 cells, counter-screen secondary assay | normalized thallium flux at 10 µM | shares compounds with KCC2 mod | AID 1714 | HEK293-KCC2 + bumetanide/ouabain, thallium flux FluoZin2; active compounds read high | hit rate 49% among 3,700;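 active = thallium entry rate above the same plate's blocked-transporter control wells by more than 3 SD; inconclusive = the two repeat wells disagree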;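 note: raw slope of fluorescence over initial fluorescence between 10 and 20 s after thallium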
KCC2 sec2: confirmation of human KCC2 transport modulators; shares compounds with KCC2 mod; HEK293-KCC2, thallium flux FluoZin2 fluorescence; actives lie on both sides; F/F0 rise rate, 10–20 s post-thallium; normalized thallium flux at 10 µM; hit rate 23% among 3,700;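 active = thallium flux slope more than 3 SD above or below the plate's solvent-only control mean, mostly below; inconclusive = the two repeat wells disagreed; inactive = no significant shift from solvent-only controls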;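 note: raw slope with 0.1% DMSO as baseline and bumetanide as block control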
HEK293 Tl flux: counter-screen for KCC2 modulators: effect in parental HEK293 cells; shares compounds with KCC2 mod; thallium flux FluoZin2, ouabain; baseline-ratio fluorescence slope, 10–20 s after thallium; thallium flux rate (normalised fluorescence) at 10 µM; hit rate 46% among 3,700; AID 1716;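 active = thallium flux rate significantly above the same plate's solvent-only control wells, beyond their mean plus 3 SD; inconclusive = the two replicate wells gave conflicting results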
KCC2 ouabain: KCC2 (human) modulation, ouabain retest. shares compounds with KCC2 mod. HEK293-KCC2, thallium flux FluoZin2 fluorescence; bidirectional: low = inhibitor, high = activator. raw Tl+ flux slope (below DMSO = inhibition, above = activation) at 10 µM. hit rate 48% among 3,700. AID 1717;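 active = thallium flux slope beyond 3 SD from same-plate DMSO control mean in most replicates, usually higher, sometimes lower; inconclusive = repeat tests gave conflicting results; inactive = no significant difference from controls in most replicates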;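 note: slope of initial-normalized fluorescence between seconds 10 and 20 after thallium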
HEK293 Tl flux2: acts in parental HEK cells, second KCC2 counter-screen | shares compounds with KCC2 mod | HEK293 parental, thallium flux FluoZin-2 fluorescence slope | thallium flux slope at 10 µM | hit rate 33% among 3,700 | AID 1718;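 active = thallium flux slope above the same plate's solvent-control mean plus 3 SD in both duplicate wells; inconclusive = duplicate wells that disagreed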;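 note: run without ouabain in cells lacking the KCC2 cotransporter; slope of fluorescence scaled to its starting value between 10 and 20 s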
* = called active by the depositor; ? = inconclusive; · = no result shown.

SMILES	KCC2 mod	bCat nuc transl	MT stabilizer	ROMK primary	DTT redox prof	KCC2 sec1	KCC2 bumet counter	KCC2 sec2	HEK293 Tl flux	KCC2 ouabain	HEK293 Tl flux2
Cc1ccc(-c2n[nH]c(=S)n2/N=C/c2sccc2C)cc1	19*	0	·	·	·	0.018	0.021*	0.034	0.015*	0.025*	0.017*
N/N=C/C(=N\Nc1ccc(Cl)cc1)C(=O)c1ccncc1	·	1	·	·	·	·	·	·	·	·	·
Cc1nc(N2CCN(Cc3ccccc3)CC2)c(C#N)c2c1COC(C)(C)C2	-3.4*	-2	2	0.57	-4	0.0056	0.003	0.021*	?	0.011*	0.0093
CCOC(=O)c1c(C)[nH]c(C(=O)NNC(=O)c2ccccc2)c1C	·	1	1	·	2	·	·	·	·	·	·
CN(C)S(=O)(=O)c1cc(NC(=O)CSc2ncc(C(F)(F)F)cc2Cl)ccc1Cl	50*	-4	2	-0.57	0	0.0078	0.0047	?	0.0075	0.019	0.011
Cn1c(SCC(=O)NCc2cccs2)nnc1-c1ccc(O)cc1	0.82	-1	2	-0.024	1	·	·	·	·	·	·
Oc1c(N=NC(=S)Nc2ccccc2F)c2ccccc2n1Cc1ccc(Cl)cc1	2.3	1	5	0.71	-2	·	·	·	·	·	·
O=C(NCc1ccccc1)c1ccc2c(=O)[nH]c3c(C(=O)NCC4CCCO4)sc(=S)n3c2c1 (stereo not drawn)	-2.8	-5	3	-0.077	0	·	·	·	·	·	·
S=c1[nH]c2ccc(Cl)cc2s1	86*	0	·	·	·	0.043*	0.098*	0.085*	0.087*	0.087*	0.058*
CN(C)CCCNC(NC(=O)c1cccs1)C(Cl)(Cl)Cl (stereo not drawn)	0.037	-2	3	·	0	·	·	·	·	·	·
O=C(NCC1CCCO1)c1cc2ccccc2oc1=O (stereo not drawn)	-0.55	0	4	0.44	1	·	·	·	·	·	·
NC(=S)Nc1ncc(C(F)(F)F)cc1Cl	16*	-3	3	1.8	0	0.0065	0.059*	0.047*	0.036*	0.047*	0.039*
CC(C)c1ccc(-c2csc(NC(=O)c3cccs3)c2C(=O)O)cc1	20*	-1	3	1.6	0	0.0072	0.045*	0.027*	0.021*	?	?
CC(C)Cn1c(-c2ccc(C#N)cc2)nc2c1c(=O)[nH]c(=O)n2CC(C)C	·	-7	2	-0.74	0	0.01	0.0047	0.032	0.0075	0.019	0.01
O=C(NCCCN1CCOCC1)C(=O)NCc1ccco1	-0.0075	-3	3	0.045	-1	·	·	·	·	·	·
C/C(Cn1nc([N+](=O)[O-])cc1C)=N\NC(=O)COc1c(Cl)cc(Cl)cc1Cl	-1.5	-3	3	·	0	·	·	·	·	·	·
O=C(Nc1nc(COc2ccccc2)cs1)C1CCC1	-4.3*	0	3	-0.38	0	0.0093	0.0071	?	0.0068	0.013*	?
CN1CCN(C(=O)C2=C[C@@H](c3coc4ccccc4c3=O)C[C@@H](OCc3ccc(CO)cc3)O2)CC1	-0.0088	1	1	·	0	·	·	·	·	·	·
O=C1/C(=C/C=C/c2ccco2)SC(=S)N1NS(=O)(=O)c1ccccc1	6.8*	0	·	1.1	·	0.0067	0.014*	0.032	0.017*	?	0.018*
NC(=O)CSc1nnc2ccc(-c3ccc(F)cc3)nn12	-0.016	6	1	0.36	-3	·	·	·	·	·	·
O=C(Nc1cccc(Cl)c1)c1ccc2c(c1)SC1=NS(=O)(=O)CCN12	0.56	0	1	-0.69	0	·	·	·	·	·	·
NC(=S)N=Nc1c(O)n(CCCl)c2ccccc12	13*	-1	3	0.81	-3	0.024*	0.031*	?	0.018*	0.027*	0.019*
Cc1ccccc1C(=O)c1cccn1CC(=O)NCCN1CCN(c2cccc(C)c2C)CC1	0.98	2	1	-0.7	2	·	·	·	·	·	·
Cn1c(C(=O)N2CCc3ccccc3C2)cc2c(=O)n3ccccc3nc21	·	-2	6	-1.2	0	0.0051	0.0063*	0.027	0.0073	0.015*	0.011
O=C1CC(N(O)C2CC(=O)N(Cc3ccccc3)C2=O)C(=O)N1Cc1ccccc1 (stereo not drawn)	·	-1	10	-2.4	-1	0.0051	0.0049	0.026*	0.0073	?	0.011
SMILES	KCC2 mod	bCat nuc transl	MT stabilizer	ROMK primary	DTT redox prof	KCC2 sec1	KCC2 bumet counter	KCC2 sec2	HEK293 Tl flux	KCC2 ouabain	HEK293 Tl flux2
O=C(O)CSc1ncnc2sc3c(c12)CCC3	7.8*	0	2	·	1	0.016*	0.035*	0.031	0.016*	0.037*	0.012*
O=C(NNC(=S)Nc1ccc(Cl)c(Cl)c1)c1ccccn1	11*	5	7	0.54	-2	0.013*	0.037*	0.031	0.019*	0.051*	0.012*
O=C(c1cnn2c(C(F)(F)F)cc(-c3ccccc3)nc12)N1CCCCC1c1cccnc1 (stereo not drawn)	-3.5	1	3	0.89	0	0.0055	0.004	0.029	0.0054*	0.017	0.0089
CC(=O)Nc1cccc2c1C(=O)N(c1ccccc1OC(C)=O)C2=O	-0.74	1	2	0.046	0	·	·	·	·	·	·
COc1ccc(N2C(=O)CC(NCCNc3ccc([N+](=O)[O-])cn3)C2=O)cc1 (stereo not drawn)	0.96	·	2	·	0	·	·	·	·	·	·
O=C(Nc1nnc(-c2ccc(Cl)s2)o1)C1CCCCC1	5.2*	·	8	·	-1	0.013*	0.028*	0.034	0.019*	0.032*	0.012*
Cc1ccc(C(=O)Cn2c(C)cc(C)c(C#N)c2=O)cc1	-0.3	2	1	·	1	·	·	·	·	·	·
CCN(CC)C(=O)CSc1nnc(COc2ccccc2)n1N	-0.057	2	2	1.9	-1	·	·	·	·	·	·
Cc1cc(C)c(S(=O)(=O)N2CCC(C(=O)NCc3ccco3)CC2)c(C)c1	-0.2	5	2	-0.46	0	·	·	·	·	·	·
O=[N+]([O-])c1cc(S(=O)(=O)N2CCCC2)ccc1N/N=C1/CCCc2ccccc21	-4*	-2	5	0.82	1	0.0061	0.0049	0.032	0.0081	0.019	?
COC(=O)CSc1ccnc2cc(Cl)ccc12	-3.2*	-1	·	0.00068	·	0.0096	?	0.034	0.0034	0.018	0.012

From PubChem
